# Measured values taken from ChEMBL document CHEMBL1649446, “Comparative antipneumococcal activities of sulopenem and other drugs” (2009).
# Experiments:
# Format in all cases: functional
# Streptococcus pneumoniae [1] = assay: Antimicrobial activity against Streptococcus pneumoniae isolate 3455 by agar dilution method
# Streptococcus pneumoniae [2] = assay: Antimicrobial activity against Streptococcus pneumoniae isolate 1147 by agar dilution method
# Summary of the method: (§1)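 Agar dilution MIC on Mueller-Hinton agar with 5% sheep blood, inocula 10^4 CFU/spot; amoxicillin-clavulanate combined 1:2; S. pneumoniae ATCC 49619 quality control each run.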
# Streptococcus pneumoniae [3] = assay: Antimicrobial activity against penicillin-susceptible Streptococcus pneumoniae by agar dilution method
# Streptococcus pneumoniae [4] = assay: Antimicrobial activity against Streptococcus pneumoniae isolate 3275 by agar dilution method; summary of the method: as §1
# Streptococcus pneumoniae [5] = assay: Antimicrobial activity against Streptococcus pneumoniae 6 by time-kill analysis
# Summary of the method: (§2)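 Time-kill in cation-adjusted Mueller-Hinton broth with 5% lysed horse blood; inocula 5 × 105 to 5 × 10^6 CFU/ml; drugs at MIC, 2× and 4× MIC; 35°C shaking water bath; viable counts at 0, 3, 6, 12, 24 h. Bactericidal = ≥3 log10 CFU/ml (99.9%) drop from original inoculum; 90%/99%/99.9% killing scored per strain.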
# Streptococcus pneumoniae [6] = assay: Antimicrobial activity against Streptococcus pneumoniae 11 by time-kill analysis; summary of the method: as §2
# Streptococcus pneumoniae [7] = assay: Antimicrobial activity against Streptococcus pneumoniae 2 by time-kill analysis; summary of the method: as §2
# Streptococcus pneumoniae [8] = assay: Antimicrobial activity against penicillin-intermediate Streptococcus pneumoniae by agar dilution method
# Streptococcus pneumoniae [9] = assay: Antimicrobial activity against Streptococcus pneumoniae isolate 2617 by agar dilution method; summary of the method: as §1
# Streptococcus pneumoniae [10] = assay: Antimicrobial activity against Streptococcus pneumoniae isolate 3374 by agar dilution method; summary of the method: as §1
# Streptococcus pneumoniae [11] = assay: Antimicrobial activity against Streptococcus pneumoniae 9 by time-kill analysis
# Summary of the method: (§3)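 Time-kill in cation-adjusted Mueller-Hinton broth with 5% lysed horse blood; inocula 5 × 105 to 5 × 10^6 CFU/ml; drugs at MIC, 2× and 4× MIC; 35°C shaking water bath; viable counts at 0, 3, 6, 12 and 24 h. Bactericidal if ≥3 log10 CFU/ml (99.9%) reduction from original inoculum; 90% and 99% killing also scored.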
# Streptococcus pneumoniae [12] = assay: Antimicrobial activity against Streptococcus pneumoniae isolate 3412 by agar dilution method; summary of the method: as §1
# Streptococcus pneumoniae [13] = assay: Antimicrobial activity against Streptococcus pneumoniae 1 by time-kill analysis; summary of the method: as §3
# Streptococcus pneumoniae [14] = assay: Antimicrobial activity against Streptococcus pneumoniae isolate 3587 by agar dilution method
# Streptococcus pneumoniae [15] = assay: Antimicrobial activity against Streptococcus pneumoniae isolate 3681 by agar dilution method; summary of the method: as §1
# Streptococcus pneumoniae [16] = assay: Antimicrobial activity against penicillin-resistant Streptococcus pneumoniae by agar dilution method; summary of the method: as §1
# Streptococcus pneumoniae [17] = assay: Antimicrobial activity against Streptococcus pneumoniae 10 by time-kill analysis; summary of the method: as §2
# Streptococcus pneumoniae [18] = assay: Antimicrobial activity against Streptococcus pneumoniae isolate 2880 by agar dilution method; summary of the method: as §1
# Streptococcus pneumoniae [19] = assay: Antimicrobial activity against Streptococcus pneumoniae isolate 2688 by agar dilution method; summary of the method: as §1
# Streptococcus pneumoniae [20] = assay: Antimicrobial activity against Streptococcus pneumoniae 12 by time-kill analysis; summary of the method: as §2
# Streptococcus pneumoniae [21] = assay: Antimicrobial activity against Streptococcus pneumoniae isolate 24 by agar dilution method
# Streptococcus pneumoniae [22] = assay: Antimicrobial activity against Streptococcus pneumoniae 19A by agar dilution method; summary of the method: as §1
# Streptococcus pneumoniae [23] = assay: Antimicrobial activity against Streptococcus pneumoniae isolate 1394 by agar dilution method
# Streptococcus pneumoniae [24] = assay: Antimicrobial activity against Streptococcus pneumoniae 4 by time-kill analysis; summary of the method: as §2
# Streptococcus pneumoniae [25] = assay: Antimicrobial activity against Streptococcus pneumoniae isolate 3263 by agar dilution method
# Streptococcus pneumoniae [26] = assay: Antimicrobial activity against Streptococcus pneumoniae isolate 3282 by agar dilution method
# Streptococcus pneumoniae [27] = assay: Antimicrobial activity against Streptococcus pneumoniae isolate 3791 by agar dilution method; summary of the method: as §1
# Streptococcus pneumoniae [28] = assay: Antimicrobial activity against Streptococcus pneumoniae isolate 1564 by agar dilution method
# Streptococcus pneumoniae [29] = assay: Antimicrobial activity against Streptococcus pneumoniae isolate 3481 by agar dilution method; summary of the method: as §1
# Streptococcus pneumoniae [30] = assay: Antimicrobial activity against Streptococcus pneumoniae isolate 3458 by agar dilution method
# Streptococcus pneumoniae [31] = assay: Antimicrobial activity against Streptococcus pneumoniae isolate 1424 by agar dilution method; summary of the method: as §1
# Streptococcus pneumoniae [32] = assay: Antimicrobial activity against Streptococcus pneumoniae 7 by time-kill analysis; summary of the method: as §2
# Streptococcus pneumoniae [33] = assay: Antimicrobial activity against Streptococcus pneumoniae isolate 1055 by agar dilution method
# Streptococcus pneumoniae [34] = assay: Antimicrobial activity against Streptococcus pneumoniae 8 by time-kill analysis; summary of the method: as §2
# Streptococcus pneumoniae [35] = assay: Antimicrobial activity against Streptococcus pneumoniae isolate 2874 by agar dilution method; summary of the method: as §1
# Streptococcus pneumoniae [36] = assay: Antimicrobial activity against Streptococcus pneumoniae isolate 37 by agar dilution method; summary of the method: as §1
# Streptococcus pneumoniae [37] = assay: Antimicrobial activity against Streptococcus pneumoniae isolate 3260 by agar dilution method
# Streptococcus pneumoniae [38] = assay: Antimicrobial activity against Streptococcus pneumoniae isolate 3346 by agar dilution method
# Streptococcus pneumoniae [39] = assay: Antimicrobial activity against Streptococcus pneumoniae 3 by time-kill analysis; summary of the method: as §2
# Streptococcus pneumoniae [40] = assay: Antimicrobial activity against Streptococcus pneumoniae isolate 33 by agar dilution method; summary of the method: as §1
# Streptococcus pneumoniae [41] = assay: Antimicrobial activity against Streptococcus pneumoniae isolate 4755 by agar dilution method; summary of the method: as §1
# Streptococcus pneumoniae [42] = assay: Antimicrobial activity against Streptococcus pneumoniae isolate 1146 by agar dilution method; summary of the method: as §1
# Streptococcus pneumoniae [43] = assay: Antimicrobial activity against Streptococcus pneumoniae isolate 1397 by agar dilution method; summary of the method: as §1
# Streptococcus pneumoniae [44] = assay: Antimicrobial activity against Streptococcus pneumoniae isolate 4747 by agar dilution method; summary of the method: as §1
# Streptococcus pneumoniae [45] = assay: Antimicrobial activity against Streptococcus pneumoniae isolate 2686 by agar dilution method; summary of the method: as §1
# Streptococcus pneumoniae [46] = assay: Antimicrobial activity against Streptococcus pneumoniae 5 by time-kill analysis; summary of the method: as §3
# Streptococcus pneumoniae [47] = assay: Antimicrobial activity against Streptococcus pneumoniae isolate 1384 by agar dilution method; summary of the method: as §1
smiles,measurement,setting,value
CO/N=C(\C(=O)N[C@@H]1C(=O)N2C(C(=O)O)=C(COC(N)=O)CS[C@H]12)c1ccco1 [CEFUROXIME],MIC,Streptococcus pneumoniae [1],4 µg/mL
same,MIC,Streptococcus pneumoniae [2],8 µg/mL
same,MIC50,Streptococcus pneumoniae [3],0.03 µg/mL
same,MIC90,Streptococcus pneumoniae [3],0.125 µg/mL
same,MIC,Streptococcus pneumoniae [4],2 µg/mL
same,MIC,Streptococcus pneumoniae [5],0.5 µg/mL
same,MIC,Streptococcus pneumoniae [6],4 µg/mL
same,MIC,Streptococcus pneumoniae [7],0.016 µg/mL
same,MIC50,Streptococcus pneumoniae [8],0.25 µg/mL
same,MIC90,Streptococcus pneumoniae [8],4 µg/mL
same,MIC,Streptococcus pneumoniae [9],4 µg/mL
same,MIC,Streptococcus pneumoniae [10],8 µg/mL
same,MIC,Streptococcus pneumoniae [11],0.25 µg/mL
same,MIC,Streptococcus pneumoniae [12],4 µg/mL
same,MIC,Streptococcus pneumoniae [13],0.03 µg/mL
same,MIC,Streptococcus pneumoniae [14],8 µg/mL
same,MIC,Streptococcus pneumoniae [15],4 µg/mL
same,MIC50,Streptococcus pneumoniae [16],4 µg/mL
same,MIC90,Streptococcus pneumoniae [16],16 µg/mL
same,MIC,Streptococcus pneumoniae [17],0.25 µg/mL
same,MIC,Streptococcus pneumoniae [18],4 µg/mL
same,MIC,Streptococcus pneumoniae [19],32 µg/mL
same,MIC,Streptococcus pneumoniae [20],4 µg/mL
same,MIC,Streptococcus pneumoniae [21],2 µg/mL
same,MIC50,Streptococcus pneumoniae [22],8 µg/mL
same,MIC90,Streptococcus pneumoniae [22],16 µg/mL
same,MIC,Streptococcus pneumoniae [23],16 µg/mL
same,MIC,Streptococcus pneumoniae [24],16 µg/mL
same,MIC,Streptococcus pneumoniae [25],4 µg/mL
same,MIC,Streptococcus pneumoniae [26],4 µg/mL
same,MIC,Streptococcus pneumoniae [27],8 µg/mL
same,MIC,Streptococcus pneumoniae [28],64 µg/mL
same,MIC,Streptococcus pneumoniae [29],8 µg/mL
same,MIC,Streptococcus pneumoniae [30],8 µg/mL
same,MIC,Streptococcus pneumoniae [31],16 µg/mL
same,MIC,Streptococcus pneumoniae [32],4 µg/mL
same,MIC,Streptococcus pneumoniae [33],4 µg/mL
same,MIC,Streptococcus pneumoniae [34],8 µg/mL
same,MIC,Streptococcus pneumoniae [35],8 µg/mL
same,MIC,Streptococcus pneumoniae [36],4 µg/mL
same,MIC,Streptococcus pneumoniae [37],4 µg/mL
same,MIC,Streptococcus pneumoniae [38],4 µg/mL
same,MIC,Streptococcus pneumoniae [39],1 µg/mL
same,MIC,Streptococcus pneumoniae [40],4 µg/mL
same,MIC,Streptococcus pneumoniae [41],8 µg/mL
same,MIC,Streptococcus pneumoniae [42],8 µg/mL
same,MIC,Streptococcus pneumoniae [43],8 µg/mL
same,MIC,Streptococcus pneumoniae [44],8 µg/mL
same,MIC,Streptococcus pneumoniae [45],16 µg/mL
same,MIC,Streptococcus pneumoniae [46],16 µg/mL
same,MIC,Streptococcus pneumoniae [47],4 µg/mL
